Reference: ChEMBL document CHEMBL4715736, “Identification of anticancer agents based on the thieno[2,3-b]pyridine and 1H-pyrazole molecular scaffolds” (2016)

Key:
Assay type in all cases: functional
[1] = system: K562; test: Growth inhibition of human K562 cells assessed as cell growth at 0.01 uM incubated for 48 hrs by sulforhodamine B assay relative to control; conditions: read-out: Activity
[2] = system: HCC 2998; test: Growth inhibition of human HCC 2998 cells assessed as cell growth at 0.01 uM incubated for 48 hrs by sulforhodamine B assay relative to control; conditions: read-out: Activity
In short: (§1)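 NCI Developmental Therapeutics Program NCI60 panel. Compounds that were active in the 10 µM one-dose screen went on to dose–response testing. Growth at each concentration is expressed relative to untreated control (100%). GI50 (concentration giving 50% of maximal inhibition of proliferation) and TGI (concentration giving total growth inhibition) were derived from the curves.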

[3] = system: OVCAR-8; test: Growth inhibition of human OVCAR-8 cells assessed as cell growth at 0.01 uM incubated for 48 hrs by sulforhodamine B assay relative to control; conditions: read-out: Activity
[4] = system: NCI/ADR-RES; test: Growth inhibition of human NCI/ADR-RES cells assessed as cell growth at 0.01 uM incubated for 48 hrs by sulforhodamine B assay relative to control; conditions: read-out: Activity
[5] = system: 786-0; test: Growth inhibition of human 786-0 cells assessed as cell growth at 0.01 uM incubated for 48 hrs by sulforhodamine B assay relative to control; conditions: read-out: Activity; in short: as §1
[6] = system: DU-145; test: Growth inhibition of human DU-145 cells assessed as cell growth at 0.01 uM incubated for 48 hrs by sulforhodamine B assay relative to control; conditions: read-out: Activity; in short: as §1
[7] = system: MCF7; test: Growth inhibition of human MCF7 cells assessed as cell growth at 0.01 uM incubated for 48 hrs by sulforhodamine B assay relative to control; conditions: read-out: Activity
[8] = system: T47D; test: Growth inhibition of human T47D cells assessed as cell growth at 0.01 uM incubated for 48 hrs by sulforhodamine B assay relative to control; conditions: read-out: Activity
[9] = system: NCI-H322M; test: Growth inhibition of human NCI-H322M cells assessed as cell growth at 0.1 uM incubated for 48 hrs by sulforhodamine B assay relative to control; conditions: read-out: Activity
[10] = system: Malme-3M; test: Growth inhibition of human Malme-3M cells assessed as cell growth at 0.1 uM incubated for 48 hrs by sulforhodamine B assay relative to control; conditions: read-out: Activity
[11] = system: M14; test: Growth inhibition of human M14 cells assessed as cell growth at 0.1 uM incubated for 48 hrs by sulforhodamine B assay relative to control; conditions: read-out: Activity
[12] = system: IGROV-1; test: Growth inhibition of human IGROV-1 cells assessed as cell growth at 0.1 uM incubated for 48 hrs by sulforhodamine B assay relative to control; conditions: read-out: Activity
[13] = system: MDA-MB-231; test: Growth inhibition of human MDA-MB-231 cells assessed as cell growth at 0.1 uM incubated for 48 hrs by sulforhodamine B assay relative to control; conditions: read-out: Activity
[14] = system: SR; test: Growth inhibition of human SR cells assessed as cell growth at 1 uM incubated for 48 hrs by sulforhodamine B assay relative to control; conditions: read-out: Activity
[15] = system: HOP-62; test: Growth inhibition of human HOP-62 cells assessed as cell growth at 1 uM incubated for 48 hrs by sulforhodamine B assay relative to control; conditions: read-out: Activity
[16] = system: HCT-116; test: Growth inhibition of human HCT-116 cells assessed as cell growth at 1 uM incubated for 48 hrs by sulforhodamine B assay relative to control; conditions: read-out: Activity
[17] = system: OVCAR-3; test: Growth inhibition of human OVCAR-3 cells assessed as cell growth at 1 uM incubated for 48 hrs by sulforhodamine B assay relative to control; conditions: read-out: Activity
[18] = system: 786-0; test: Growth inhibition of human 786-0 cells assessed as cell growth at 1 uM incubated for 48 hrs by sulforhodamine B assay relative to control; conditions: read-out: Activity; in short: as §1
[19] = system: MDA-MB-231; test: Growth inhibition of human MDA-MB-231 cells assessed as cell growth at 1 uM incubated for 48 hrs by sulforhodamine B assay relative to control; conditions: read-out: Activity
[20] = system: SNB-19; test: Growth inhibition of human SNB-19 cells assessed as cell growth at 100 uM incubated for 48 hrs by sulforhodamine B assay relative to control; conditions: read-out: Activity
[21] = system: SK-MEL-28; test: Growth inhibition of human SK-MEL-28 cells assessed as cell growth at 100 uM incubated for 48 hrs by sulforhodamine B assay relative to control; conditions: read-out: Activity
[22] = system: SK-MEL-5; test: Growth inhibition of human SK-MEL-5 cells assessed as cell growth at 100 uM incubated for 48 hrs by sulforhodamine B assay relative to control; conditions: read-out: Activity
[23] = system: IGROV-1; test: Growth inhibition of human IGROV-1 cells assessed as cell growth at 100 uM incubated for 48 hrs by sulforhodamine B assay relative to control; conditions: read-out: Activity
[24] = system: OVCAR-3; test: Growth inhibition of human OVCAR-3 cells assessed as cell growth at 100 uM incubated for 48 hrs by sulforhodamine B assay relative to control; conditions: read-out: Activity
[25] = system: OVCAR-5; test: Growth inhibition of human OVCAR-5 cells assessed as cell growth at 100 uM incubated for 48 hrs by sulforhodamine B assay relative to control; conditions: read-out: Activity
[26] = system: A498; test: Growth inhibition of human A498 cells assessed as cell growth at 100 uM incubated for 48 hrs by sulforhodamine B assay relative to control; conditions: read-out: Activity; in short: as §1
[27] = system: NCI-H522; test: Growth inhibition of human NCI-H522 cells incubated for 48 hrs by sulforhodamine B assay
In short: (§2)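 NCI60 panel at the NCI Developmental Therapeutics Program. Only compounds active in the 10 µM screen went to dose-response testing. GI50, the concentration giving 50% of maximal inhibition of proliferation, and TGI, the concentration giving total growth inhibition, were derived from the dose-response curves.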

[28] = system: SNB-75; test: Growth inhibition of human SNB-75 cells incubated for 48 hrs by sulforhodamine B assay
In short: (§3)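 NCI DTP 60-line human tumour panel. Dose-response curves were run only for ligands active in the initial 10 µM screen. GI50 (concentration giving 50% of maximal inhibition of proliferation) and TGI (concentration giving total growth inhibition) were derived from these curves.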

[29] = system: UACC-257; test: Growth inhibition of human UACC-257 cells incubated for 48 hrs by sulforhodamine B assay; in short: as §3
[30] = system: OVCAR-8; test: Growth inhibition of human OVCAR-8 cells incubated for 48 hrs by sulforhodamine B assay; conditions: for CC50: read-out: LC50 (the source's name); in short: as §3
[31] = system: MDA-MB-231; test: Growth inhibition of human MDA-MB-231 cells incubated for 48 hrs by sulforhodamine B assay; conditions: for CC50: read-out: LC50 (the source's name); in short: as §2
[32] = system: MDA-MB-468; test: Growth inhibition of human MDA-MB-468 cells incubated for 48 hrs by sulforhodamine B assay; conditions: for CC50: read-out: LC50 (the source's name); in short: as §2
[33] = system: NCI-H23; test: Growth inhibition of human NCI-H23 cells assessed as cell growth at 0.01 uM incubated for 48 hrs by sulforhodamine B assay relative to control; conditions: read-out: Activity
[34] = system: PC-3; test: Growth inhibition of human PC-3 cells assessed as cell growth at 0.01 uM incubated for 48 hrs by sulforhodamine B assay relative to control; conditions: read-out: Activity
[35] = system: PC-3; test: Growth inhibition of human PC-3 cells assessed as cell growth at 1 uM incubated for 48 hrs by sulforhodamine B assay relative to control; conditions: read-out: Activity

## CCc1ccccc1NC(=O)c1sc2nc3c(cc2c1N)C(=O)CCC3
[1]
  growth at 0.01 µM: 104%
[2]
  growth at 0.01 µM: 100%
[3]
  growth at 0.01 µM: 98%
[4]
  growth at 0.01 µM: 102%
[5]
  growth at 0.01 µM: 90%
[6]
  growth at 0.01 µM: 105%
[7]
  growth at 0.01 µM: 82%
[8]
  growth at 0.01 µM: 99%
[9]
  growth at 0.1 µM: 99%
[10]
  growth at 0.1 µM: 84%
[11]
  growth at 0.1 µM: 78%
[12]
  growth at 0.1 µM: 102%
[13]
  growth at 0.1 µM: 90%
[14]
  growth at 1 µM: 20%
[15]
  growth at 1 µM: 33%
[16]
  growth at 1 µM: 27%
[17]
  growth at 1 µM: 12%
[18]
  growth at 1 µM: 38%
[19]
  growth at 1 µM: 52%
[20]
  growth at 100 µM: 11%
[21]
  growth at 100 µM: 11%
[22]
  growth at 100 µM: 2%
[23]
  growth at 100 µM: 7%
[24]
  growth at 100 µM: -36%
[25]
  growth at 100 µM: 7%
[26]
  growth at 100 µM: -10%
[27]
  GI50: 502 nM
  LC50: > 100 µM
  TGI: > 100 µM
[28]
  GI50: 193 nM
  LC50: > 100 µM
  TGI: 55.1 µM
[29]
  GI50: 19.9 µM
  LC50 (concentration killing 50% of cells): > 100 µM
  TGI: > 100 µM
[30]
  GI50: 2520 nM
  TGI: > 100 µM
  CC50: > 100 µM
[31]
  GI50: 1250 nM
  TGI: > 100 µM
  CC50: > 100 µM
[32]
  GI50: 209 nM
  TGI: 44.7 µM
  CC50: > 100 µM

## CCc1cccc(C)c1NC(=O)c1sc2nc3c(cc2c1N)C(=O)CCC3
[1]
  growth at 0.01 µM: 92%
[33]
  growth at 0.01 µM: 99%
[2]
  growth at 0.01 µM: 99%
[3]
  growth at 0.01 µM: 99%
[4]
  growth at 0.01 µM: 100%
[5]
  growth at 0.01 µM: 86%
[34]
  growth at 0.01 µM: 94%
[6]
  growth at 0.01 µM: 101%
[7]
  growth at 0.01 µM: 83%
[8]
  growth at 0.01 µM: 97%
[9]
  growth at 0.1 µM: 91%
[10]
  growth at 0.1 µM: 86%
[11]
  growth at 0.1 µM: 92%
[12]
  growth at 0.1 µM: 104%
[13]
  growth at 0.1 µM: 100%
[14]
  growth at 1 µM: 17%
[15]
  growth at 1 µM: 52%
[16]
  growth at 1 µM: 28%
[17]
  growth at 1 µM: 10%
[18]
  growth at 1 µM: 36%
[35]
  growth at 1 µM: 31%
[19]
  growth at 1 µM: 51%
[20]
  growth at 100 µM: 34%
[21]
  growth at 100 µM: 11%
[22]
  growth at 100 µM: -78%
[23]
  growth at 100 µM: 8%
[24]
  growth at 100 µM: -50%
[25]
  growth at 100 µM: 30%
[26]
  growth at 100 µM: -16%
[28]
  GI50: 212 nM
  LC50: > 100 µM
[29]
  GI50: 0.185 µM
  LC50 (concentration killing 50% of cells): > 100 µM
  TGI: 62.3 µM
[30]
  GI50: 2130 nM
  TGI: ≥ 100 µM
  CC50: > 100 µM
[31]
  GI50: 1040 nM
  TGI: > 100 µM
  CC50: > 100 µM
[32]
  GI50: 261 nM
  TGI: 60.6 µM
  CC50: > 100 µM
